Converted amounts (≈) assume the structure as drawn.
Key:
[1] = tested on: Mycobacterium tuberculosis; test: Antimicrobial activity against Mycobacterium tuberculosis H37Rv after 9 to 12 days by CLSI microbroth dilution technique; type: functional
Summary of the method: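 M. tuberculosis H37Rv grown in Middlebrook 7H9 with 10% OADC to OD600 0.4–0.6, frozen in aliquots of known CFU/mL. Compounds serially diluted in DMSO, added to 7H9 medium; 2×10^4 bacteria per well. Incubated at 37 °C for […]. MIC90 read visually as concentration inhibiting 90% of growth. Isoniazid control run in each experiment.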

[2] = Cytotoxicity against african green monkey Vero cells after 72 hrs by alamar blue assay; type: cell-based; conditions: chlorocebus sabaeus, read-out: LD50
Summary of the method: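 Vero cells grown in phenol-free L15 medium with glutamine, penicillin-streptomycin and 10% bovine calf serum at 37°C. Compounds tested by microplate dilution for 72 h at 37°C. alamarBlue then added and plates incubated overnight at 37°C. Drug LD50 determined.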

[3] = Therapeutic index, CC50 for african green monkey Vero cells to MIC for Mycobacterium tuberculosis H37Rv; type: cell-based
Mus musculus = test: Toxicity in mouse assessed as death at 50 to 100 mg/kg; type: organism-based; set-up: dose 50-100 mg/kg; conditions: in vivo

SMILES | MIC [1] [µg/mL] | CC50 at 72 h [2] [µg/mL] | selectivity ratio [3] | Activity (Mus musculus)
N#CC1(c2ccccc2)CCN(C[C@@H](O)COc2ccc(Cl)cc2)CC1 | 25 (≈ 67.4 µM) |  |  | 
O[C@@H](COc1ccc(OC(F)(F)F)cc1)CN1CCC(O)(c2ccc(Cl)c(C(F)(F)F)c2)CC1 | 3.6 (≈ 7.01 µM) | 17.7 (≈ 34.4 µM) | 4.9 | 
O[C@@H](COc1ccc(Cl)cc1)CN1CCC(O)(c2ccc(Cl)c(C(F)(F)F)c2)CC1 | 1.4 (≈ 3.02 µM) | 18.2 (≈ 39.2 µM) | 13.3 | Toxic
O[C@H](COc1ccc(F)cc1)CN1CCC(O)(c2ccc(Cl)c(C(F)(F)F)c2)CC1 | 3.9 (≈ 8.71 µM) | 25.8 (≈ 57.6 µM) | 6.6 | 
O[C@H](COc1ccccc1)CN1CCC(O)(c2ccc(Cl)c(C(F)(F)F)c2)CC1 | 8.3 (≈ 19.3 µM) | 34.9 (≈ 81.2 µM) | 4.2 | 
Cc1cccc(C)c1OC[C@H](O)CN1CCC(O)(c2ccc(Cl)c(C(F)(F)F)c2)CC1 | 5.9 (≈ 12.9 µM) | 19.3 (≈ 42.1 µM) | 3.3 | 
O[C@H](COc1ccc(Cl)c(Cl)c1)CN1CCC(O)(c2ccc(Cl)c(C(F)(F)F)c2)CC1 | 7.3 (≈ 14.6 µM) | 18.7 (≈ 37.5 µM) | 2.6 | 
O[C@H](COc1ccc(OC(F)(F)F)cc1)CN1CCC(O)(c2ccc(Cl)c(C(F)(F)F)c2)CC1 | 7.3 (≈ 14.2 µM) | 17.6 (≈ 34.3 µM) | 2.4 | 
O[C@H](COc1ccc(C(F)(F)F)cc1)CN1CCC(O)(c2ccc(Cl)c(C(F)(F)F)c2)CC1 | 1.7 (≈ 3.41 µM) | 18.7 (≈ 37.6 µM) | 11 | 
O[C@@H](COc1ccc(C(F)(F)F)cc1)CN1CCC(O)(c2ccc(Cl)c(C(F)(F)F)c2)CC1 | 5.2 (≈ 10.4 µM) | 18.3 (≈ 36.8 µM) | 3.5 | 
O[C@@H](COc1ccc(F)cc1)CN1CCC(O)(c2ccc(Cl)c(C(F)(F)F)c2)CC1 | 10.4 (≈ 23.2 µM) | 20.8 (≈ 46.4 µM) | 2 | 
Cc1cccc(C)c1OC[C@@H](O)CN1CCC(O)(c2ccc(Cl)c(C(F)(F)F)c2)CC1 | 4.7 (≈ 10.3 µM) | 19 (≈ 41.5 µM) | 4.1 | 
O[C@@H](COc1ccc(Cl)cc1)CN1CCC(O)(c2cccc(C(F)(F)F)c2)CC1 | 25 (≈ 58.2 µM) |  |  | 
O[C@@H](COc1ccc(Cl)cc1)CN1CC=C(c2ccc(Cl)cc2)CC1 | > 200 |  |  | 
O[C@H](COc1ccc(Cl)cc1)CN1CCC(O)(c2ccc(Cl)c(C(F)(F)F)c2)CC1 | 3.8 (≈ 8.18 µM) | 17.9 (≈ 38.6 µM) | 4.7 | 
O[C@@H](COc1ccc(Cl)c(Cl)c1)CN1CCC(O)(c2ccc(Cl)c(C(F)(F)F)c2)CC1 | 3.1 (≈ 6.22 µM) | 18 (≈ 36.1 µM) | 5.8 | 
O[C@@H](COc1ccccc1)CN1CCC(O)(c2ccc(Cl)c(C(F)(F)F)c2)CC1 | 18.8 (≈ 43.7 µM) | 27.7 (≈ 64.4 µM) | 1.5 | 
O[C@@H](COc1ccc(Cl)cc1)CN1CCC(O)(c2ccc(Cl)cc2)CC1 | 25 (≈ 63.1 µM) |  |  | 
O[C@H](CSc1ccccc1)CN1CCC(O)(c2ccc(Cl)c(C(F)(F)F)c2)CC1 | 5.2 (≈ 11.7 µM) | 35.7 (≈ 80.1 µM) | 6.8 | 
O[C@@H](COc1ccc(Cl)cc1)CN1CCC(O)(c2ccccc2)CC1 | 100 (≈ 276 µM) |  |  | 
O[C@@H](CSc1ccccc1)CN1CCC(O)(c2ccc(Cl)c(C(F)(F)F)c2)CC1 | 8.3 (≈ 18.6 µM) | 37.1 (≈ 83.2 µM) | 4.4 | 
OC(COc1ccccc1)CN1CCC(O)(c2ccc(Cl)c(C(F)(F)F)c2)CC1 (racemic) | 10.4 (≈ 24.2 µM) | 19.5 (≈ 45.4 µM) | 1.9 | 
OC(COc1ccc(Cl)cc1)CN1CCC(O)(c2ccc(Cl)c(C(F)(F)F)c2)CC1 (racemic) | 1.5 (≈ 3.23 µM) | 17.9 (≈ 38.6 µM) | 11.9 | 

— ChEMBL document CHEMBL1151895, “Discovery, synthesis, and biological evaluation of piperidinol analogs with anti-tuberculosis activity” (Bioorg Med Chem, 2009)
